# In ChEMBL document CHEMBL1156767, “Indol-3-ylcycloalkyl ketones: effects of N1 substituted indole side chain variations on CB(2) cannabinoid receptor activity” (J Med Chem, 2010):
# Biological target: T1, Cannabinoid receptor 2 (Homo sapiens, UniProt P34972)
# Assay: Displacement of [3H]CP-55940 from human recombinant CB2 receptor expressed in HEK293 cells
# Assay type: cell-based
# Details: read-out: Ki
# T1 sequence (P34972 whole entry): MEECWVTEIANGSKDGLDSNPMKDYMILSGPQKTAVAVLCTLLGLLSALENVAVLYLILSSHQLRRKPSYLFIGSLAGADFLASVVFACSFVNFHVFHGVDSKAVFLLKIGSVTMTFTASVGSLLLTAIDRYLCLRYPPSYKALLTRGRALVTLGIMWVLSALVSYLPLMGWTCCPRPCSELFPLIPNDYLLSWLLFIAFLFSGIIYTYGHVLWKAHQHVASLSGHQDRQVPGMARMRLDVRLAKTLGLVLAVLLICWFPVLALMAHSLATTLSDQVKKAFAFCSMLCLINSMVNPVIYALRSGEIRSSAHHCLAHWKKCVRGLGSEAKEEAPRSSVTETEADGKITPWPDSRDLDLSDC
row,SMILES,Ki
1,CC1(C(=O)c2cn(CC3CCOCC3)c3ccccc23)CC(F)(F)C1(F)F (stereo not given),47 nM
2,CC1(C)C(C(=O)c2cn(CCCO)c3ccccc23)C1(C)C,2.1 nM
3,CN1CCCCC1Cn1cc(C(=O)C2C(C)(C)C2(C)C)c2ccccc21 (stereo not given),0.48 nM
4,CCCCCn1cc(C(=O)C2C(C)(C)C2(C)C)c2ccccc21,1.8 nM
5,CC1(C)C(C(=O)c2cn(CCCC(F)(F)F)c3ccccc23)C1(C)C,0.09 nM
6,CC1(C)C(C(=O)c2cn(CC3CCOC3)c3ccccc23)C1(C)C (stereo not given),0.14 nM
7,O=C(c1cn(CCN2CCOCC2)c2ccccc12)[C@@H]1CC12CCCCC2,35 nM
8,CC1(C)C(C(=O)c2cn(CCc3ccsc3)c3ccccc23)C1(C)C,1.8 nM
9,CC[C@H]1CC[C@H](C(=O)c2cn(CCN3CCOCC3)c3ccccc23)CC1,16 nM
10,O=C(c1cn(CCN2CCOCC2)c2ccccc12)C1CCCCC1,138 nM
11,CC1(C)C(C(=O)c2cn(CCN3CCCCC3)c3ccccc23)C1(C)C,2.3 nM
12,CC1(C)C(C(=O)c2cn(C[C@@H]3CCCO3)c3ccccc23)C1(C)C,3.3 nM
13,CC(C)[C@H]1CC[C@H](C(=O)c2cn(CCN3CCOCC3)c3ccccc23)CC1,190 nM

# Same assay, conditions: read-out: pKi (converted)
row,SMILES,Ki
1,CC1(C)C(C(=O)c2cn(CC3CCOC3)c3ccccc23)C1(C)C (stereo not given),0.49 nM

# Biological target: Cannabinoid receptor 1 (Homo sapiens, UniProt P21554)
# Assay: Displacement of [3H]CP-55940 from human recombinant CB1 receptor expressed in CHO cells
# Assay type: cell-based
# Details: read-out: Ki
# Chain of Cannabinoid receptor 1 (P21554 whole entry): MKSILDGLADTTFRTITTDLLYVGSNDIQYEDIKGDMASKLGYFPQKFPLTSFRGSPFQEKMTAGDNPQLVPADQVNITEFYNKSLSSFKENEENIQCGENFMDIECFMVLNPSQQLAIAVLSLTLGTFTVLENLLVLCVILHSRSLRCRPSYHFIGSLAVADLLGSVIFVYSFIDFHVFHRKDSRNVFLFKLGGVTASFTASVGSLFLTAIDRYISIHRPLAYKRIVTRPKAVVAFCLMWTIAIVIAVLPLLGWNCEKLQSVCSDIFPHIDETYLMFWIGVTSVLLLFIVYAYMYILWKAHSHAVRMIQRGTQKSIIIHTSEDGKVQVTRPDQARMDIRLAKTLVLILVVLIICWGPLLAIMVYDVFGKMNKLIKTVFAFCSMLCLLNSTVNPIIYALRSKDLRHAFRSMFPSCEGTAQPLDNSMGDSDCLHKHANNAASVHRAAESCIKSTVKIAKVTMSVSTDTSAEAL
row,SMILES,Ki
1,CC1(C(=O)c2cn(CC3CCOCC3)c3ccccc23)CC(F)(F)C1(F)F (stereo not given),1450 nM
2,CC1(C)C(C(=O)c2cn(CCCO)c3ccccc23)C1(C)C,2200 nM
3,CN1CCCCC1Cn1cc(C(=O)C2C(C)(C)C2(C)C)c2ccccc21 (stereo not given),5.5 nM
4,CCCCCn1cc(C(=O)C2C(C)(C)C2(C)C)c2ccccc21,150 nM
5,CC1(C)C(C(=O)c2cn(CCCC(F)(F)F)c3ccccc23)C1(C)C,15 nM
6,CC1(C)C(C(=O)c2cn(CC3CCOC3)c3ccccc23)C1(C)C (stereo not given),630 nM
7,O=C(c1cn(CCN2CCOCC2)c2ccccc12)[C@@H]1CC12CCCCC2,3060 nM
8,CC1(C)C(C(=O)c2cn(CCc3ccsc3)c3ccccc23)C1(C)C,148 nM
9,CC[C@H]1CC[C@H](C(=O)c2cn(CCN3CCOCC3)c3ccccc23)CC1,616 nM
10,O=C(c1cn(CCN2CCOCC2)c2ccccc12)C1CCCCC1,1630 nM
11,CC1(C)C(C(=O)c2cn(CCN3CCCCC3)c3ccccc23)C1(C)C,556 nM
12,CC1(C)C(C(=O)c2cn(C[C@@H]3CCCO3)c3ccccc23)C1(C)C,220 nM
13,CC(C)[C@H]1CC[C@H](C(=O)c2cn(CCN3CCOCC3)c3ccccc23)CC1,> 10000 nM

# Species on record: Homo sapiens
# Assay: Selectivity ratio of Ki for human recombinant CB1 receptor to Ki for human recombinant CB2 receptor
# Details: not given
# Summary of the method: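 Membranes were from HEK cells stably expressing human CB2 and CHO cells stably expressing human CB1. Competition was run against 0.5 nM [3H]CP-55,940 in 50 mM Tris-HCl pH 7.4, 2.5 mM EDTA, 5 mM MgCl2, 0.05% fatty-acid-free BSA, for 90 min at 30 °C, then filtered. Nonspecific binding was set with 10 μM unlabeled CP-55,940. Ki came from one-site fits. Mean ± SEM, ≥3 experiments in duplicate.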
row,SMILES,Ratio Ki
1,CC1(C(=O)c2cn(CC3CCOCC3)c3ccccc23)CC(F)(F)C1(F)F (stereo not given),31
2,CC1(C)C(C(=O)c2cn(CCCO)c3ccccc23)C1(C)C,1050
3,CN1CCCCC1Cn1cc(C(=O)C2C(C)(C)C2(C)C)c2ccccc21 (stereo not given),11
4,CCCCCn1cc(C(=O)C2C(C)(C)C2(C)C)c2ccccc21,83
5,CC1(C)C(C(=O)c2cn(CCCC(F)(F)F)c3ccccc23)C1(C)C,167
6,CC1(C)C(C(=O)c2cn(CC3CCOC3)c3ccccc23)C1(C)C (stereo not given),4500
7,O=C(c1cn(CCN2CCOCC2)c2ccccc12)[C@@H]1CC12CCCCC2,87
8,CC1(C)C(C(=O)c2cn(CCc3ccsc3)c3ccccc23)C1(C)C,82
9,CC[C@H]1CC[C@H](C(=O)c2cn(CCN3CCOCC3)c3ccccc23)CC1,39
10,O=C(c1cn(CCN2CCOCC2)c2ccccc12)C1CCCCC1,12
11,CC1(C)C(C(=O)c2cn(CCN3CCCCC3)c3ccccc23)C1(C)C,242
12,CC1(C)C(C(=O)c2cn(C[C@@H]3CCCO3)c3ccccc23)C1(C)C,67
13,CC(C)[C@H]1CC[C@H](C(=O)c2cn(CCN3CCOCC3)c3ccccc23)CC1,> 53

# Biological target: T1, Cannabinoid receptor 2
# Assay: Agonist activity at human recombinant CB2 receptor expressed in HEK293 cells coexpressing Galphaq/o5 assessed as calcium mobilization by FLIPR assay
# Assay type: functional, cell-based
# Details: not given
# Summary of the method: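 HEK cells stably coexpressing human CB2 and chimeric Gαq/o5 were seeded at 75 000 cells/well the day before and loaded with no-wash calcium dye. Mean ± SEM, ≥3 experiments in duplicate.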
row,SMILES,EC50
1,CC1(C(=O)c2cn(CC3CCOCC3)c3ccccc23)CC(F)(F)C1(F)F (stereo not given),197 nM
2,CC1(C)C(C(=O)c2cn(CCCO)c3ccccc23)C1(C)C,27 nM
3,CN1CCCCC1Cn1cc(C(=O)C2C(C)(C)C2(C)C)c2ccccc21 (stereo not given),628 nM
4,CCCCCn1cc(C(=O)C2C(C)(C)C2(C)C)c2ccccc21,29 nM
5,CC1(C)C(C(=O)c2cn(CCCC(F)(F)F)c3ccccc23)C1(C)C,6 nM
6,CC1(C)C(C(=O)c2cn(CC3CCOC3)c3ccccc23)C1(C)C (stereo not given),6 nM
7,O=C(c1cn(CCN2CCOCC2)c2ccccc12)[C@@H]1CC12CCCCC2,42 nM
8,CC1(C)C(C(=O)c2cn(CCc3ccsc3)c3ccccc23)C1(C)C,70 nM
9,CC[C@H]1CC[C@H](C(=O)c2cn(CCN3CCOCC3)c3ccccc23)CC1,85 nM
10,O=C(c1cn(CCN2CCOCC2)c2ccccc12)C1CCCCC1,86 nM
11,CC1(C)C(C(=O)c2cn(CCN3CCCCC3)c3ccccc23)C1(C)C,56 nM
12,CC1(C)C(C(=O)c2cn(C[C@@H]3CCCO3)c3ccccc23)C1(C)C,14 nM
13,CC(C)[C@H]1CC[C@H](C(=O)c2cn(CCN3CCOCC3)c3ccccc23)CC1,> 10000 nM

# Biological target: T1, Cannabinoid receptor 2
# Assay: Agonist activity at human recombinant CB2 receptor expressed in HEK293 cells coexpressing Galphaq/o5 assessed as calcium mobilization by FLIPR assay relative to CP-55940
# Assay type: functional, cell-based
# Details: not given
# Summary of the method: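 HEK cells stably coexpressing human CB2 and chimeric Gαq/o5 were seeded at 75 000 cells/well the day before and loaded with no-wash calcium dye. […] Mean ± SEM, ≥3 experiments in duplicate.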
row,SMILES,Activity
1,CC1(C(=O)c2cn(CC3CCOCC3)c3ccccc23)CC(F)(F)C1(F)F (stereo not given),46%
2,CC1(C)C(C(=O)c2cn(CCCO)c3ccccc23)C1(C)C,140%
3,CN1CCCCC1Cn1cc(C(=O)C2C(C)(C)C2(C)C)c2ccccc21 (stereo not given),48%
4,CCCCCn1cc(C(=O)C2C(C)(C)C2(C)C)c2ccccc21,93%
5,CC1(C)C(C(=O)c2cn(CCCC(F)(F)F)c3ccccc23)C1(C)C,104%
6,CC1(C)C(C(=O)c2cn(CC3CCOC3)c3ccccc23)C1(C)C (stereo not given),102%
7,O=C(c1cn(CCN2CCOCC2)c2ccccc12)[C@@H]1CC12CCCCC2,50%
8,CC1(C)C(C(=O)c2cn(CCc3ccsc3)c3ccccc23)C1(C)C,108%
9,CC[C@H]1CC[C@H](C(=O)c2cn(CCN3CCOCC3)c3ccccc23)CC1,59%
10,O=C(c1cn(CCN2CCOCC2)c2ccccc12)C1CCCCC1,44%
11,CC1(C)C(C(=O)c2cn(CCN3CCCCC3)c3ccccc23)C1(C)C,93%
12,CC1(C)C(C(=O)c2cn(C[C@@H]3CCCO3)c3ccccc23)C1(C)C,117%
